Measurements pooled from the literature.
Lines come from different studies, so protocols differ.
Target: Homeodomain-interacting protein kinase 2 (HIPK2, Homo sapiens, UniProt Q9H2X6)
Tested at: 1 µM

O=C(NCc1ncc(C(F)(F)F)cc1Cl)c1ccc2c(c1)C1(CCS(=O)(=O)CC1)[C@@H](C1CC1)N2S(=O)(=O)c1ccc(F)cc1 — remaining binding (cell-free assay, competition with immobilised ligand): 72%
Cc1cnc(Nc2ccc(C(=O)N3CCC(N4CCCC4)CC3)cc2)nc1-c1cc2ccccc2s1 — remaining binding (binding, competition with immobilised ligand): 0.5%
COc1ccnn2ncc(-c3ccnc(N(C)C)n3)c12 — remaining binding (binding): 71%
NS(=O)(=O)c1cc(NC(=O)C2(c3ccccc3Cl)CC2)ccc1Oc1cccc(Cl)c1 — remaining binding (cell-free assay, competition with immobilised ligand): 88%
O=C(NCC1CCOCC1)c1n[nH]cc1NC(=O)c1c(F)cccc1F — remaining binding (binding, competition with immobilised ligand): 100%
CNC(=O)[C@@H]1CC[C@@H](n2c(-c3ccc4cnccc4c3)nc3ccc(C(=O)NCc4cccc(C(N)=O)c4)cc32)C1 — remaining binding (binding, competition with immobilised ligand): 100%
CN(C)c1nccc(-c2cnn3ncccc23)n1 — remaining binding (binding): 49%
Cn1nc(C(F)(F)F)cc1-c1cnc(N2CCc3cc(S(=O)(=O)Nc4c(F)cc(Cl)cc4F)cc(N4CCCC4=O)c32)nc1 — remaining binding (cell-free assay, competition with immobilised ligand): 74%
O=C(c1ccc(Nc2ncc(Cl)c(-c3cc4ccccc4s3)n2)cc1)N1CCC(N2CCCC2)CC1 — remaining binding (binding, competition with immobilised ligand): 0.2%
CCCOc1ccc([C@@H]2[C@@H](C(=O)O)[C@H](c3ccc4c(c3)OCO4)CN2CC(=O)Nc2c(CC)cccc2CC)cc1 — remaining binding (cell-free assay, competition with immobilised ligand): 80%
COc1cc(Nc2nccc(-c3cnn4nc(OC)ccc34)n2)cc(C(F)(F)F)c1 — remaining binding (binding, competition with immobilised ligand): 34%
CC1CCCN1c1nccc(-c2cnn3ncccc23)n1 (stereo not shown) — remaining binding (binding): 100%
COc1cnc(Nc2cccc(S(N)(=O)=O)c2)nc1N1CCN(c2ccccc2)C(=O)C1 — remaining binding (binding, competition with immobilised ligand): 100%
CC(=O)Nc1c(C(C)=O)c(=O)n(C)c2nc(-c3ccc(Cl)cc3Cl)c(-c3ccc(Cl)cc3)cc12 — remaining binding (cell-free assay, competition with immobilised ligand): 100%
CN(C)c1ncc(F)c(-c2cnn3ncccc23)n1 — remaining binding (binding): 57%
CCN1CCN(Cc2ccc(C(=O)Nc3ccc(C)c(Oc4ccc5c(c4)CC(=O)N5)c3)cc2C(F)(F)F)CC1 — remaining binding (binding, competition with immobilised ligand): 100%
N[C@H]1CCN(c2nccc(-c3cnn4ncccc34)n2)C1 — remaining binding (binding): 98%
C[C@H](NC(=O)c1cnc2n1[C@](C)(Cc1ccc(C#N)cc1)C(=O)N2c1cc(Cl)c(F)c(Cl)c1)C(=O)NC1(c2ccccn2)CC1 — remaining binding (cell-free assay, competition with immobilised ligand): 100%
Cc1cnn2ncc(-c3ccnc(N(C)C)n3)c2c1 — remaining binding (binding): 63%
O=C(NCCCN1CCOCC1)c1ccc(Nc2nccc(-c3cc4ccccc4s3)n2)cc1 — remaining binding (binding, competition with immobilised ligand): 34%
C[C@@H]1CCN(c2nccc(-c3cnn4ncccc34)n2)C1 — remaining binding (binding): 61%
Cc1cc(-n2nc(Cc3cc(F)cc(C(F)(F)F)c3)nc2C)ccc1C(N)=O — remaining binding (cell-free assay, competition with immobilised ligand): 100%
